Calls of active or inactive are those of the source. No cut-off for these calls is given here.
Tests used:
[1] = system: HepG2; test: Cell cycle arrest in human HepG2 cells assessed as accumulation at G2/M phase at 1 uM after 24 hrs by flow cytometry (reference value: 11.29%); format: functional
[2] = system: HepG2; test: Induction of apoptosis in human HepG2 cells assessed as early apoptotic cells at 0.2 uM after 24 hrs by annexin V/propidium iodide staining-based flow cytometry (reference value: 0.87%); format: functional
[3] = system: HepG2; test: Induction of apoptosis in human HepG2 cells assessed as late apoptotic cells at 0.2 uM after 24 hrs by annexin V/propidium iodide staining-based flow cytometry (reference value: 3.74%); format: functional
[4] = system: HepG2; test: Induction of apoptosis in human HepG2 cells assessed as necrotic cells at 0.2 uM after 24 hrs by annexin V/propidium iodide staining-based flow cytometry (reference value: 1.59%); format: functional
[5] = system: HepG2; test: Induction of apoptosis in human HepG2 cells assessed as early apoptotic cells at 0.5 uM after 24 hrs by annexin V/propidium iodide staining-based flow cytometry (reference value: 0.87%); format: functional
[6] = system: HepG2; test: Induction of apoptosis in human HepG2 cells assessed as necrotic cells at 1 uM after 24 hrs by annexin V/propidium iodide staining-based flow cytometry (reference value: 1.59%); format: functional
[7] = system: HepG2; test: Induction of apoptosis in human HepG2 cells assessed as early apoptotic cells at 0.2 uM after 48 hrs by annexin V/propidium iodide staining-based flow cytometry (reference value: 0.87%); format: functional
[8] = system: HepG2; test: Induction of apoptosis in human HepG2 cells assessed as viable cells at 0.2 uM after 48 hrs by annexin V/propidium iodide staining-based flow cytometry (reference value: 89.8%); format: functional; conditions: HepG2, 48 h, read-out: Activity
[9] = system: HUVEC; test: Antimigratory activity against HUVEC at 500 nM after 24 hrs by phase contrast microscopy; format: functional, cell-based; conditions: Homo sapiens
Summary of the method: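 HUVEC monolayers grown overnight in 6-well plates, scratched with pipet tips, washed twice with PBS, then given fresh EBM2 with vehicle or compound. Imaged by phase contrast at 0 and 24 h (100×). Migrated cells counted manually in 3 separate fields; mean ± SD from three fields.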

[10] = system: SK-OV-3; test: Antitumor activity against human SKOV3 cells xenografted in Balb/c athymic nude mouse assessed as tumor growth inhibition at 20 mg/kg, ip administered daily after 42 days; format: functional; conditions: SK-OV-3, ip, 1008 h, read-out: TGI
Summary of the method: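 Female Balb/C athymic nude mice, 5-6 weeks old, bearing s.c. right-flank SK-OV-3 xenografts implanted in HBSS. At about 100 mm3, groups of 6 given vehicle, 5-FU 10 mg/kg or compound 20 mg/kg i.p. daily. Tumors measured every 2 days (π/6 × L × W²); inhibition = (1 − treated/control tumor weight) × 100%.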

[11] = system: SK-OV-3; test: Antitumor activity against human SKOV3 cells xenografted in Balb/c athymic nude mouse assessed as tumor growth inhibition at 50 mg/kg, ip administered daily after 42 days; format: functional; conditions: SK-OV-3, ip, 1008 h, read-out: TGI
[12] = Antiproliferative activity against human […] cells after 48 hrs by MTT assay; format: functional, cell-based
Summary of the method: (§1)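 HCT116, HepG2, SMMC-7721, SK-OV-3 and A2780s grown in DMEM; A549 and MCF-7 in RPMI-1640; all with 10% FBS and penicillin/streptomycin at 37 °C, 5% CO2. Log-phase cells at 40,000-50,000 cells/mL treated with graded concentrations for 48 h. MTT 3 h, DMSO solubilization, A570. IC50 from percent growth versus untreated control; mean ± SEM of ≥3 independent dose-response experiments.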

[13] = system: SK-OV-3; test: Antiproliferative activity against human SKOV3 cells after 48 hrs by MTT assay; format: functional, cell-based; conditions: SK-OV-3, 48 h; summary of the method: as §1
[14] = Inhibition of pig microtubule polymerization after 30 mins by turbidimetric assay; set-up: species or system Sus scrofa
Summary of the method: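 Porcine-brain MAP-rich tubulin at 3 mg/mL preincubated 30 min at 4 °C in 0.1 M PIPES pH 6.9, 2 mM MgCl2, 0.5 mM EGTA. Compounds added 2 min before the run, then 1 mM GTP. Turbidity followed kinetically at 340 nm at 37 °C; assembly IC50 derived by Hamel's method.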

[15] = system: A549; test: Antiproliferative activity against human taxol-resistant A549 cells after 48 hrs by MTT assay; format: functional, cell-based; conditions: A549, 48 h
Summary of the method: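 MCF-7/ADR (doxorubicin-resistant) and A549/T (taxol-resistant) cells in RPMI-1640 with 10% FBS and penicillin/streptomycin. Log-phase cells at 40,000-50,000 cells/mL exposed to graded concentrations for 48 h. MTT 3 h, DMSO solubilization, absorbance 570 nm. IC50 from percent growth versus untreated control; mean ± SEM of ≥3 independent experiments.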

[16] = system: A549; test: Resistance ratio, ratio of IC50 for human taxol-resistant A549 cells to IC50 for human A549 cells; format: functional
Summary of the method: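 MTT assay: log-phase cells at 40,000-50,000 cells/mL in RPMI-1640 with 10% FBS, exposed to graded concentrations for 48 h, then MTT 3 h, DMSO solubilization, absorbance at 570 nm. IC50 from growth versus untreated control, at least three independent experiments. Ratio = resistant-line IC50 / parental-line IC50.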

[17] = system: NCI-H1975; test: Antiproliferative activity against human gefitinib-resistant NCI-H1975 cells after 48 hrs by MTT assay; format: functional, cell-based; conditions: NCI-H1975, 48 h
[18] = system: HCT-116; test: Cell cycle arrest in human HCT116 cells assessed as accumulation at S phase at 0.5 uM after 24 hrs by flow cytometry (reference value: 25.66%); format: functional
[19] = system: HCT-116; test: Cell cycle arrest in human HCT116 cells assessed as accumulation at S phase at 1 uM after 24 hrs by flow cytometry (reference value: 25.66%); format: functional
[20] = system: HCT-116; test: Cell cycle arrest in human HCT116 cells assessed as accumulation at G2/M phase at 0.2 uM after 24 hrs by flow cytometry (reference value: 20.36%); format: functional
[21] = system: HCT-116; test: Induction of apoptosis in human HCT116 cells assessed as necrotic cells at 0.2 uM after 24 hrs by annexin V/propidium iodide staining-based flow cytometry (reference value: 3.49%); format: functional
[22] = system: HCT-116; test: Induction of apoptosis in human HCT116 cells assessed as early apoptotic cells at 0.5 uM after 24 hrs by annexin V/propidium iodide staining-based flow cytometry (reference value: 2.83%); format: functional
Summary of the method: (§2)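 HCT116 cells treated with compound or DMSO for 24 or 48 h, trypsinized, washed twice in PBS and dual-stained with annexin-V and PI. Analysed by flow cytometry: early apoptotic cells scored as annexin-V+/PI−, late apoptotic cells as annexin-V+/PI+.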

[23] = system: HCT-116; test: Induction of apoptosis in human HCT116 cells assessed as viable cells at 0.5 uM after 24 hrs by annexin V/propidium iodide staining-based flow cytometry (reference value: 92%); format: functional; conditions: HCT-116, 24 h, read-out: Activity
[24] = system: HCT-116; test: Induction of apoptosis in human HCT116 cells assessed as necrotic cells at 0.2 uM after 48 hrs by annexin V/propidium iodide staining-based flow cytometry (reference value: 3.49%); format: functional
[25] = system: HCT-116; test: Induction of apoptosis in human HCT116 cells assessed as early apoptotic cells at 1 uM after 48 hrs by annexin V/propidium iodide staining-based flow cytometry (reference value: 2.83%); format: functional; summary of the method: as §2

- IC50 [13]: 14.2 nM
- IC50 [14]: 2740 nM
- IC50 [15]: 43 nM
- IC50 [17]: 217 nM
Compound: CCOc1ccc(-c2nc(N)sc2-c2cc(OC)c(OC)c(OC)c2)cc1
- Activity [1]: 83.67%
- Activity [2]: 10.08%
- Activity [3]: 6.51%
- Activity [4]: 0.95%
- Activity [5]: 11.2%
- Activity [6]: 0.79%
- Activity [7]: 66.6%
- viability at 0.2 µM [8]: 28.5%
- Activity [9]: Active
- inhibition in vivo at 20 mg/kg [10]: 49.6%
- inhibition in vivo at 50 mg/kg [11]: 72.7%
- IC50 [12]: 23 nM
- Ratio IC50 [16]: 0.51
- Activity [18]: 20.51%
- Activity [19]: 7.71%
- Activity [20]: 48.79%
- Activity [21]: 3.69%
- Activity [22]: 11.2%
- viability at 0.5 µM [23]: 74.5%
- Activity [24]: 5.36%
- Activity [25]: 43.1%

Source: ChEMBL document CHEMBL3596186, “Synthesis and biological evaluation of diarylthiazole derivatives as antimitotic and antivascular agents with potent antitumor activity” (Bioorg Med Chem, 2015)
